From paper PMC4828293 (Bioorganic & medicinal chemistry, 2015)
Entries after “also recorded” stand apart in the source; their conditions may differ. Read-outs that look alike come from different tables or passages of the source.

Legend:
DU-145 (prostate) = test: SRB cytotoxicity assay, DU-145; assay type: cell-based, human; conditions: read-out: GI50 (μM) SRB assay DU-145, DU-145, 48 h
Procedure, shortened: (§1)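 Serial dilutions of the test compound were added to the cells for 48 h. Cells were then fixed with trichloroacetic acid, washed, dried and stained with sulforhodamine B. The dye was solubilised and read at 540 nm, normalised to 630 nm.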

SK-OV-3 (ovarian) = test: SRB cytotoxicity assay, SK-OV-3; assay type: cell-based, human; conditions: read-out: GI50 (μM) SRB assay SK-OV-3, SK-OV-3, 48 h
Procedure, shortened: as §1

[1] = target: purified bovine brain tubulin (Bos taurus, UniProt P81947+Q6B856); conditions: read-out: Inhibition of tubulin polymerization IC50 (μM) ± SD; cited from earlier work
[2] = test system: MDA-MB-231-luc orthotopic human tumor xenografts; test: In vivo dynamic bioluminescence imaging; design: species or system SCID mice
Procedure, shortened: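 Female SCID mice carried orthotopic mammary fat pad tumors grown from […] MDA-MB-231-Luc cells (stable lentiviral firefly luciferase) in 30% Matrigel, used at about 5 mm diameter. Under 2% isoflurane in O2, mice received D-luciferin 120 mg/kg in saline SC at the fore-back neck, and BLI images were taken over 35 min. The test compound (20, 30 or 40 mg/kg), saline, or CA4P 120 mg/kg was given IP immediately after baseline. BLI was repeated with fresh luciferin at 4 and 24 h, and light intensity-time curves were analysed.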

NCI-H460 (lung) = test: SRB cytotoxicity assay, NCI-H460; assay type: cell-based, human; conditions: read-out: GI50 (μM) SRB assay NCI-H460, NCI-H460, 48 h
Procedure, shortened: as §1

tubulin = test: Inhibition of [3H]colchicine binding to tubulin; conditions: 1.0 μM tubulin, 5.0 μM [3H]colchicine
[3] = test system: human cancer cell lines [SK-OV-3 (ovarian), NCI-H460 (lung), and DU-145 (prostate)]; test: SRB cytotoxicity assay, panel of three human cancer cell lines; assay type: cell-based; conditions: read-out: GI50 against two of the three cell lines
Procedure, shortened: as §1

[4] = test system: breast tumor bearing SCID mice; test: Acute toxicity in breast tumor bearing SCID mice; assay type: in vivo; conditions: IP administration of saline solutions, doses up to 40 mg/kg

purified bovine brain tubulin, sequence (P81947 whole entry): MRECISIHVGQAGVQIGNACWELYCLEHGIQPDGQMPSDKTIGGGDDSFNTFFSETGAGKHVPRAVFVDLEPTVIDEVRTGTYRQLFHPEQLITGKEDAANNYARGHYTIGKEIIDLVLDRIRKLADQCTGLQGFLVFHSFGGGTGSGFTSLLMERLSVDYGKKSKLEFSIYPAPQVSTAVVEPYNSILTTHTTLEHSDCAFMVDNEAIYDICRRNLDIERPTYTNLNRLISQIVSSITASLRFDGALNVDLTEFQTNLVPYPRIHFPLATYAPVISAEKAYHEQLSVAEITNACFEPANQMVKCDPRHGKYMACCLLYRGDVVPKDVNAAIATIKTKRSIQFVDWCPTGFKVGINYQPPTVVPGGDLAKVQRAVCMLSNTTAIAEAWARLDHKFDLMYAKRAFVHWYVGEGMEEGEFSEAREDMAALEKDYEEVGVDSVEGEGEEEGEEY
purified bovine brain tubulin, sequence (Q6B856 whole entry): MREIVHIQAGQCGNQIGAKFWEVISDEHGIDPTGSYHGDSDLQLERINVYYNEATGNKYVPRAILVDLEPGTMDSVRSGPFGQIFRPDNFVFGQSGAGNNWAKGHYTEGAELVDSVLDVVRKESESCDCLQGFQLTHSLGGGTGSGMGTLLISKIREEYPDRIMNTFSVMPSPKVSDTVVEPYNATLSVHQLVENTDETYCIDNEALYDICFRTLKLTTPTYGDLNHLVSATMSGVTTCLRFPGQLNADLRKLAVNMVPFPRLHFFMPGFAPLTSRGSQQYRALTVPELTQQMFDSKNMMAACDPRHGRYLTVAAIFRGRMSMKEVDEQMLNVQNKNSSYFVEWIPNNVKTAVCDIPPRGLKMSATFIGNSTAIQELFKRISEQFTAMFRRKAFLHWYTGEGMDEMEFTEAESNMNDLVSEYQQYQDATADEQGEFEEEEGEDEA

| SMILES | GI50 (DU-145 (prostate); Homo sapiens) [µM] | GI50 (SK-OV-3 (ovarian); Homo sapiens) [µM] | GI50 (NCI-H460 (lung); Homo sapiens) [µM] | % Inhibition of colchicine binding ± SD (tubulin; 5 μM inhibitor) | also measured |
| --- | --- | --- | --- | --- | --- |
| COc1ccc(/C=C\c2cc(OC)c(OC)c(OC)c2)cc1OP(=O)(O)O [CA4P, combretastatin A-4P, reference compound] | – | – | – | – | GI50 (DU-145 (prostate); average of n ≥ 3): 0.00323 µM; GI50 (SK-OV-3 (ovarian); average of n ≥ 3): 0.00119 µM; IC50 [1]: > 40 µM; reduction of BLI signal / light emission ([2]; CA4P 120 mg/kg IP in saline, 4 h): greater than 90%; reduction of BLI signal (remained depressed) ([2]; CA4P 120 mg/kg IP in saline, after 24 h): > 75%; GI50 (NCI-H460 (lung); average of n ≥ 3): 0.00194 µM |
| COc1ccc(C2=CCCCc3c2ccc(OC)c3O)cc1 [Compound 67, 3-Methoxy-9-(4′-methoxyphenyl)-6,7-dihydro-5H-benzo[7]annulen-4-ol] | 8.59 | 18.4 | 10.6 | – | – |
| COc1ccc2c(c1OC)CCCC=C2c1ccccc1 [Compound 28, 3,4-Dimethoxy-9-phenyl-6,7-dihydro-5H-benzo[7]annulene] | 89.3 | 32.7 | 37.5 | – | – |
| COc1ccc(/C=C\c2cc(OC)c(OC)c(OC)c2)cc1O [CA4, combretastatin A-4, reference compound] | 0.00327 | 0.00455 | 0.00223 | – | % Inhibition of colchicine binding ± SD (tubulin; 1 μM inhibitor): 84 ± 3% |
| COc1ccc2c(c1)CCCC=C2c1cc(OC)c(OC)c(OC)c1 [Compound 29, 3-Methoxy-9-(3′,4′,5′-trimethoxyphenyl)-6,7-dihydro-5H-benzo[7]annulene] | 0.0619 | 0.0516 | 0.0527 | 72 ± 0.8% | % Inhibition of colchicine binding ± SD (tubulin; 1 μM inhibitor): 37 ± 5% |
| COc1ccc2c(c1OC)CCCC=C2c1ccc(OC)c(OC)c1OC [Compound 61, 3,4-Dimethoxy-9-(2′,3′,4′-trimethoxyphenyl)-6,7-dihydro-5H-benzo[7]annulene] | 26.2 | 6.96 | 10.5 | – | – |
| COc1ccc2c(c1O)CCCC=C2c1cc(C(F)(F)F)cc(C(F)(F)F)c1 [Compound 65, 9-(3′,5′-Bis(trifluoromethyl)phenyl)-3-methoxy-6,7-dihydro-5H-benzo[7]annulen-4-ol] | 4.92 | 4.81 | 4.39 | 8.5 ± 4% | % Inhibition of colchicine binding ± SD (tubulin; 50 μM inhibitor): 37 ± 5% |
| COc1ccc(C2=CCCCc3c2ccc(OC)c3OC)cc1 [Compound 36, 3,4-Dimethoxy-9-(4′-methoxyphenyl)-6,7-dihydro-5H-benzo[7]annulene] | 48.3 | 20.5 | 33.4 | – | – |
| CCc1c(OC)ccc2c1CCCC=C2c1cc(OC)c(OC)c(OC)c1 [Compound 31, 4-Ethyl-3-methoxy-9-(3′,4′,5′-trimethoxyphenyl)-6,7-dihydro-5H-benzo[7]annulene] | 1.51 | 0.568 | 0.763 | – | GI50 [3]: < 1000 nM |
| COc1ccc2c(c1O)CCCC=C2c1ccc(OC)c(OC)c1OC [Compound 71, 3-Methoxy-9-(2′,3, ′4′-trimethoxyphenyl)-6,7-dihydro-5H-benzo[7]annulen-4-ol] | – | – | – | – | GI50 (DU-145 (prostate); average of n ≥ 3): 7.54 µM; GI50 (SK-OV-3 (ovarian); average of n ≥ 3): 3.53 µM; GI50 (NCI-H460 (lung); average of n ≥ 3): 4.24 µM |
| COc1ccc2c(c1OC)CCCC=C2c1cc(C(F)(F)F)cc(C(F)(F)F)c1 [Compound 34, 9-(3′,5′-Bis(trifluoromethyl)phenyl)-3,4-dimethoxy-6,7-dihydro-5H-benzo[7]annulene] | 52.1 | 31.1 | 25.5 | – | – |
| COc1cc(C2=CCCCc3c2ccc(OC)c3OC)cc(OC)c1OC [Compound 35, 3,4-Dimethoxy-9-(3′,4′,5′-trimethoxyphenyl)-6,7-dihydro-5H-benzo[7]annulene] | 0.708 | 0.277 | 0.593 | 30 ± 4% | % Inhibition of colchicine binding ± SD (tubulin; 50 μM inhibitor): 56 ± 4% |
| COc1cc(C2=CCCCc3cc(O)ccc32)cc(OC)c1OC [Compound 68, 9-(3′,4′,5′-Trimethoxyphenyl)-6,7-dihydro-5H-benzo[7]annulen-3-ol] | 1.02 | 0.527 | 0.647 | 27 ± 5 (5 μM) % | – |
| COc1ccc2c(c1C)CCCC=C2c1cc(OC)c(OC)c(OC)c1 [Compound 30, 3-Methoxy-4-methyl-9-(3′,4′,5′-trimethoxyphenyl)-6,7-dihydro-5H-benzo[7]annulene] | 0.644 | 0.33 | 0.422 | 65 ± 0.6 (5 μM) % | – |
| COc1ccc2c(c1O)CCCC=C2c1ccccc1 [Compound 64, 3-Methoxy-9-phenyl-6,7-dihydro-5H-benzo[7]annulen-4-ol] | 4.4 | 0.557 | 0.652 | – | GI50 [3]: < 1000 nM |
| COc1ccc2c(c1)CCCC=C2c1ccc(OC)c(OC)c1OC [Compound 62, 3-Methoxy-9-(2′,3′,4′-trimethoxyphenyl)-6,7-dihydro-5H-benzo[7]annulene] | 0.0562 | 0.0432 | 0.12 | 69 ± 3% | % Inhibition of colchicine binding ± SD (tubulin; 1 μM inhibitor): 36 ± 5% |
| COc1ccc(C2=CCCCc3cc(OC)ccc32)cc1 [Compound 37, 3-Methoxy-9-(4′-methoxyphenyl)-6,7-dihydro-5H-benzo[7]annulene] | 68.7 | 40.7 | 57.7 | – | – |
| CCCc1c(OC)ccc2c1CCCC=C2c1cc(OC)c(OC)c(OC)c1 [Compound 32, 3-Methoxy-4-propyl-9-(3′,4′,5′-trimethoxyphenyl)-6,7-dihydro-5H-benzo[7]annulene] | 6.03 | 2.96 | 3.32 | – | – |
| COc1ccc2c(c1OP(=O)(O)O)CCCC=C2c1cc(C(F)(F)F)cc(C(F)(F)F)c1 [Compound 74, 9-(3′,5′-Bis(trifluoromethyl)phenyl)-3-methoxy-6,7-dihydro-5H-benzo[7]annulen-4-yl disodium phosphate] | – | – | – | – | GI50 (DU-145 (prostate); average of n ≥ 3): 17.5 µM; GI50 (SK-OV-3 (ovarian); average of n ≥ 3): 17.2 µM; GI50 (NCI-H460 (lung); average of n ≥ 3): 16.3 µM |
| COc1cc(C2=CCCCc3c2ccc(O)c3O)cc(OC)c1OC [Compound 70, 9-(3′,4′,5′-Trimethoxyphenyl)-6,7-dihydro-5H-benzo[7]annulene-3,4-diol] | 1.53 | 0.346 | 0.691 | – | – |
| COc1ccc2c(c1O)CCCCC2c1cc(OC)c(OC)c(OC)c1 (centres unmarked) [Compound 72, 2-Methoxy-5-(3′,4′,5′-trimethoxyphenyl)-6,7,8,9-tetrahydro-5H-benzo[7]annulen-1-ol] | 0.57 | 0.408 | 0.141 | 67 ± 0.6% | % Inhibition of colchicine binding ± SD (tubulin; 1 μM inhibitor): 21 ± 0.9% |
| COc1cc(C2CCCCc3c2ccc(OC)c3OP(=O)([O-])[O-])cc(OC)c1OC.[Na+].[Na+] (centres unmarked) [Compound 73, 2-Methoxy-5-(3′,4′,5′-trimethoxyphenyl)-6,7,8,9-tetrahydro-5H-benzo[7]annulen-1-yl disodium phosphate] | – | – | – | – | GI50 (DU-145 (prostate); average of n ≥ 3): 0.753 µM; GI50 (SK-OV-3 (ovarian); average of n ≥ 3): 0.357 µM; effect on light emission (dynamic BLI) ([2]; 30 mg/kg, 4 h after administration): modest effect; reduction of the emitted BLI signal ([2]; 40 mg/kg IP in saline, 4 h after administration): about 50%; BLI signal recovery ([2]; 20, 30 or 40 mg/kg IP, within 24 h): generally returned to its original level; also recorded: substantial recovery; reduction of BLI signal ([2]; 20 or 30 mg/kg IP in saline, 4 h after administration): modest reduction; GI50 (NCI-H460 (lung); average of n ≥ 3): 0.145 µM; acute toxicity over 24 h [4]: no obvious acute toxicity |
| Oc1ccc2c(c1O)CCCC=C2c1cc(C(F)(F)F)cc(C(F)(F)F)c1 [Compound 66, 9-(3′,5′-Bis(trifluoromethyl)phenyl)-6,7-dihydro-5H-benzo[7]annulene-3,4-diol] | 21.8 | 16.8 | 25 | – | – |
